{
  "source": "ChEMBL document CHEMBL1811836",
  "about": "“Probes for narcotic receptor mediated phenomena. Part 42: synthesis and in vitro pharmacological characterization of the N-methyl and N-phenethyl analogues of the racemic ortho-c and para-c oxide-bridged phenylmorphans” (Bioorg Med Chem, 2011)",
  "key": {"Mu-type opioid receptor [1]": {"target": "T1, Mu-type opioid receptor (Homo sapiens, UniProt P35372)", "T1 sequence (P35372 whole entry)": "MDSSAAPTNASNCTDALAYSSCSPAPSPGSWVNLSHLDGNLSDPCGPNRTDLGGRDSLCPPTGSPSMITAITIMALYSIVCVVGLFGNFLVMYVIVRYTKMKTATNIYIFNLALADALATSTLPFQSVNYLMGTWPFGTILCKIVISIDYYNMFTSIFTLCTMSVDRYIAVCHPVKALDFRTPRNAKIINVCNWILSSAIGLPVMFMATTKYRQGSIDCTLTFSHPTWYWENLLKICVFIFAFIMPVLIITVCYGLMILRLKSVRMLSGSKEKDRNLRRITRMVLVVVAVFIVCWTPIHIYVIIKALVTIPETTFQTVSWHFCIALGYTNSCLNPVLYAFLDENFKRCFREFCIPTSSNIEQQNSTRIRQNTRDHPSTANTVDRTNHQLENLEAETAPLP", "assay": "Displacement of [3H]DAMGO from human recombinant mu opioid receptor expressed in CHO cells after 2 hrs by liquid scintillation counting", "format": "cell-based"}, "[2]": {"target": "Delta-type opioid receptor (Homo sapiens, UniProt P41143)", "sequence (P41143 whole entry)": "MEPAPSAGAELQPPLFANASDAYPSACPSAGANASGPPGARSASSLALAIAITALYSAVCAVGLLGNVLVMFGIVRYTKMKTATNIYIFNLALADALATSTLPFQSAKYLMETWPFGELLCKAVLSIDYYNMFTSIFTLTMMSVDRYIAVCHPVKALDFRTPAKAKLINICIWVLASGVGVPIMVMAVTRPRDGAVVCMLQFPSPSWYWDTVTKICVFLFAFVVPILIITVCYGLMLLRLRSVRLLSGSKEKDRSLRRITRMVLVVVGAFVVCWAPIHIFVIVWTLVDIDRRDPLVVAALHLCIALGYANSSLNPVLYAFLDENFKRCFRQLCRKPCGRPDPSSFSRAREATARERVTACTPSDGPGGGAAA", "assay": "Displacement of [3H]DADLE from human recombinant delta opioid receptor expressed in recombinant hDOR-CHO cells after 2 hrs by liquid scintillation counting", "format": "cell-based", "in_short": "(§1)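 Membranes from stably transfected hDOR-CHO or hKOR-CHO cells, washed in ice-cold 10 mM Tris-HCl pH 7.4. Binding in 50 mM Tris-HCl pH 7.4 with protease inhibitors, about 30 µg protein per tube. Radioligand about 2 nM against 10 drug concentrations, triplicate, 2 h at 25 °C, GF/B filtration.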"}, "[3]": {"target": "T2, Kappa-type opioid receptor (Homo sapiens, UniProt P41145)", "T2 sequence (P41145 whole entry)": "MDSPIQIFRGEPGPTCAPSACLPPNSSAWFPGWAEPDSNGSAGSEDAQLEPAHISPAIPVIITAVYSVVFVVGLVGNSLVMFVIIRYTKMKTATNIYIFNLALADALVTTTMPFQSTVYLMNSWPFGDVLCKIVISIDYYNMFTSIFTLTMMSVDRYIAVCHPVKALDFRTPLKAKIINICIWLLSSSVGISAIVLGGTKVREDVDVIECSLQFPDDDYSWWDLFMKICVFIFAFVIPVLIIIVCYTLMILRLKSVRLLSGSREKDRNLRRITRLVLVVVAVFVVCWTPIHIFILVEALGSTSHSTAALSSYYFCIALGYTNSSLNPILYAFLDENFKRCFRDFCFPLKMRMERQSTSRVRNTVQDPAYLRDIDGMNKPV", "assay": "Displacement of [3H]U69,593 from human recombinant kappa opioid receptor expressed in CHO cells after 2 hrs by liquid scintillation counting", "format": "cell-based", "in_short": "as §1"}, "Mu-type opioid receptor [4]": {"target": "T1, Mu-type opioid receptor", "assay": "Ratio of naloxone Ke to compound Ke for human mu opioid receptor"}, "Mu-type opioid receptor [5]": {"target": "T1, Mu-type opioid receptor", "assay": "Ratio of morphine Ki to compound Ki for human mu opioid receptor"}, "Homo sapiens [6]": {"organism": "Homo sapiens", "assay": "Selectivity ratio Ki for human kappa opioid receptor to Ki for human mu opioid receptor", "in_short": "(§2)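 Ki values from radioligand displacement on membranes of stably transfected human receptor CHO cells. […] Incubation 2 h at 25 °C, triplicate, filtration. Ki from pooled logistic IC50 by Cheng-Prusoff; ratio taken against the MOR Ki.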"}, "Homo sapiens [7]": {"organism": "Homo sapiens", "assay": "Selectivity ratio Ki for human delta opioid receptor to Ki for human mu opioid receptor", "in_short": "as §2"}, "[8]": {"target": "T2, Kappa-type opioid receptor", "conditions": "CHO"}},
  "data": [
    {"smiles": "CN1C[C@H]2Oc3c(O)cccc3[C@@]23CCC[C@@H]1C3", "note": "(relative stereo)", "values": [
      {"measurement": "Ki", "setting": "Mu-type opioid receptor [1]", "result": 619, "unit": "nM"},
      {"measurement": "Ki", "setting": "[2]", "result": "> 5200", "unit": "nM"},
      {"measurement": "Ki", "setting": "[3]", "result": "> 40000", "unit": "nM"}
    ]},
    {"smiles": "CN1C[C@H]2Oc3ccc(O)cc3[C@@]23CCC[C@@H]1C3", "note": "(relative stereo)", "values": [
      {"measurement": "Ki", "setting": "Mu-type opioid receptor [1]", "result": 1500, "unit": "nM"},
      {"measurement": "Ki", "setting": "[2]", "result": "> 5200", "unit": "nM"},
      {"measurement": "Ki", "setting": "[3]", "result": 1080, "unit": "nM"}
    ]},
    {"smiles": "Oc1ccc2c(c1)[C@]13CCC[C@H](C1)N(CCc1ccccc1)C[C@H]3O2", "note": "(relative stereo)", "values": [
      {"measurement": "Ki", "setting": "Mu-type opioid receptor [1]", "result": 67, "unit": "nM"},
      {"measurement": "Ki", "setting": "[2]", "result": 1250, "unit": "nM"},
      {"measurement": "Ki", "setting": "[3]", "result": 1230, "unit": "nM"}
    ]},
    {"smiles": "Oc1cccc2c1O[C@@H]1CN(CCc3ccccc3)[C@@H]3CCC[C@]21C3", "note": "(relative stereo)", "values": [
      {"measurement": "Ratio Ke", "setting": "Mu-type opioid receptor [4]", "result": 3},
      {"measurement": "Ki", "setting": "Mu-type opioid receptor [1]", "result": 1.1, "unit": "nM"},
      {"measurement": "Ki", "setting": "[2]", "result": 1230, "unit": "nM"},
      {"measurement": "Ki", "setting": "[3]", "result": 51, "unit": "nM"},
      {"measurement": "Ratio Ki", "setting": "Mu-type opioid receptor [5]", "result": 2},
      {"measurement": "Ratio Ki", "setting": "Homo sapiens [6]", "result": 50},
      {"measurement": "Ratio Ki", "setting": "Homo sapiens [7]", "result": 1200},
      {"measurement": "Ke", "setting": "[8]", "result": 1.79, "unit": "nM"}
    ]}
  ]
}
